{"source": "ChEMBL document CHEMBL1143790", "about": "“Effect of substituents on diarylmethanes for antitubercular activity” (2007)", "data": [{"tested_on": "Mycobacterium tuberculosis", "assay": "Antitubercular activity against Mycobacterium tuberculosis H37Rv by BACTEC method", "assay_type": "functional", "in_short": "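Radiometric BACTEC 12B (7H12) broth; compounds from 1 mg/mL DMSO stock, DMSO-only controls, isoniazid and rifampin references. H37Rv inoculated at 10⁴–10⁵ CFU/mL, plus 1:100-diluted inoculum control. Incubated at 37 °C with daily GI readings until the 1:100 control reached GI 30. MIC was the concentration giving a final GI below the 1:100 control ([…] inhibition).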", "units": {"MIC": "µg/mL"}, "values": [{"molecule": "COc1ccc(C(c2ccc(OCCN3CCCCCC3)cc2)c2cn(S(=O)(=O)c3ccccc3)c3ccccc23)cc1", "note": "(centres undefined)", "MIC": 12.5}, {"molecule": "COc1ccc(C(c2ccc(OCCN3CCCCC3)cc2)c2cn(S(=O)(=O)c3ccccc3)c3ccccc23)cc1", "note": "(centres undefined)", "MIC": 6.25}, {"molecule": "CCN(CC)CCOc1ccc(C(c2ccc(OC)cc2)c2cccnc2)cc1", "note": "(centres undefined)", "MIC": 12.5}, {"molecule": "CN(C)CCOc1ccc(C(c2ccc(O)cc2)c2cc3ccccc3c3ccccc23)cc1", "note": "(centres undefined)", "MIC": 12.5}, {"molecule": "COc1ccc(C(c2ccc(OCCN3CCCC3)cc2)c2cccnc2)cc1", "note": "(centres undefined)", "MIC": 12.5}, {"molecule": "COc1ccc(C(c2ccc(OCCN3CCCCC3)cc2)c2cc3ccccc3c3ccccc23)cc1", "note": "(centres undefined)", "MIC": 6.25}, {"molecule": "COc1ccc(C(c2ccc(OCCN3CCCC3)cc2)c2cc3ccccc3c3ccccc23)cc1", "note": "(centres undefined)", "MIC": 6.25}, {"molecule": "CCN(CC)CCOc1ccc(C(c2ccc(OC)cc2)c2cc3ccccc3c3ccccc23)cc1", "note": "(centres undefined)", "MIC": 6.25}, {"molecule": "CCN(CC)CCOc1ccc(C(c2ccc(O)cc2)c2cc3ccccc3c3ccccc23)cc1", "note": "(centres undefined)", "MIC": 12.5}, {"molecule": "COc1ccc(C(c2ccc(OCCN(C)C)cc2)c2cc3ccccc3c3ccccc23)cc1", "note": "(centres undefined)", "MIC": 12.5}, {"molecule": "COc1ccc(C(c2ccc(OCCN3CCCCC3)cc2)c2cccnc2)cc1", "note": "(centres undefined)", "MIC": 12.5}, {"molecule": "Oc1ccc(C(c2ccc(OCCN3CCCCC3)cc2)c2cc3ccccc3c3ccccc23)cc1", "note": "(centres undefined)", "MIC": 12.5}]}, {"tested_on": "Mycobacterium tuberculosis", "assay": "Antitubercular activity against Mycobacterium tuberculosis H37Rv by MABA assay", "assay_type": "functional", "units": {"MIC": "µg/mL"}, "values": [{"molecule": "COc1ccc(C(c2ccc(OCCN3CCCCCC3)cc2)c2cn(S(=O)(=O)c3ccccc3)c3ccccc23)cc1", "note": "(centres undefined)", "MIC": 12.5}, {"molecule": "COc1ccc(C(c2ccc(OCCN3CCCCC3)cc2)c2cn(S(=O)(=O)c3ccccc3)c3ccccc23)cc1", "note": "(centres undefined)", "MIC": 6.25}, {"molecule": "COc1ccc(Cc2ccc(OCCN(C)C)cc2)cc1", "MIC": "> 25"}, {"molecule": "CCN(CC)CCOc1ccc(C(c2ccc(OC)cc2)c2cccnc2)cc1", "note": "(centres undefined)", "MIC": "> 25"}, {"molecule": "COc1ccc(C(c2ccc(OCCN3CCCC3)cc2)c2cn(S(=O)(=O)c3ccccc3)c3ccccc23)cc1", "note": "(centres undefined)", "MIC": 12.5}, {"molecule": "CN(C)CCOc1ccc(C(c2ccc(O)cc2)c2cc3ccccc3c3ccccc23)cc1", "note": "(centres undefined)", "MIC": 25}, {"molecule": "COc1ccc(C(c2ccc(OCCN3CCCC3)cc2)c2cccnc2)cc1", "note": "(centres undefined)", "MIC": "> 25"}, {"molecule": "COc1ccc(C(c2ccc(OCCN(C)C)cc2)c2cccnc2)cc1", "note": "(centres undefined)", "MIC": "> 25"}, {"molecule": "COc1ccc(C(c2ccc(OCCN(C)C)cc2)c2cn(S(=O)(=O)c3ccccc3)c3ccccc23)cc1", "note": "(centres undefined)", "MIC": "> 25"}, {"molecule": "COc1ccc(C(c2ccc(OCCN3CCCCC3)cc2)c2cc3ccccc3c3ccccc23)cc1", "note": "(centres undefined)", "MIC": 6.25}, {"molecule": "COc1ccc(C(c2ccc(OCCN3CCCC3)cc2)c2cc3ccccc3c3ccccc23)cc1", "note": "(centres undefined)", "MIC": 6.25}, {"molecule": "CCN(CC)CCOc1ccc(C(c2ccc(OC)cc2)c2cc3ccccc3c3ccccc23)cc1", "note": "(centres undefined)", "MIC": 6.25}, {"molecule": "COc1ccc(C(c2ccc(OCCN(C)C)cc2)c2c3ccccc3cc3ccccc23)cc1", "note": "(centres undefined)", "MIC": 12.5}, {"molecule": "CCN(CC)CCOc1ccc(C(c2ccc(O)cc2)c2cc3ccccc3c3ccccc23)cc1", "note": "(centres undefined)", "MIC": 25}, {"molecule": "CCN(CC)CCOc1ccc(C(c2ccc(OC)cc2)c2cn(S(=O)(=O)c3ccccc3)c3ccccc23)cc1", "note": "(centres undefined)", "MIC": 12.5}, {"molecule": "COc1ccc(C(c2ccc(OCCN(C)C)cc2)c2cc3ccccc3c3ccccc23)cc1", "note": "(centres undefined)", "MIC": 25}, {"molecule": "COc1ccc(C(c2ccc(OCCN3CCCCC3)cc2)c2cccnc2)cc1", "note": "(centres undefined)", "MIC": "> 25"}, {"molecule": "COc1ccc(Cc2ccc(OCCN3CCCCC3)cc2)cc1", "MIC": "> 25"}, {"molecule": "Oc1ccc(C(c2ccc(OCCN3CCCCC3)cc2)c2cc3ccccc3c3ccccc23)cc1", "note": "(centres undefined)", "MIC": 25}]}, {"tested_on": "Mycobacterium tuberculosis", "assay": "Antitubercular activity against Mycobacterium tuberculosis H37Rv by microdilution method", "assay_type": "functional", "in_short": "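Agar microdilution: serial two-fold compound dilutions in 7H10 agar, with H37Rv as test organism. MIC was the concentration completely inhibiting growth and colony-forming ability of M. tuberculosis.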", "units": {"MIC": "µg/mL"}, "values": [{"molecule": "COc1ccc(C(c2ccc(OCCN3CCCCCC3)cc2)c2cn(S(=O)(=O)c3ccccc3)c3ccccc23)cc1", "note": "(centres undefined)", "MIC": 12.5}, {"molecule": "COc1ccc(C(c2ccc(OCCN3CCCCC3)cc2)c2cn(S(=O)(=O)c3ccccc3)c3ccccc23)cc1", "note": "(centres undefined)", "MIC": 6.25}, {"molecule": "COc1ccc(Cc2ccc(OCCN(C)C)cc2)cc1", "MIC": "> 25"}, {"molecule": "CCN(CC)CCOc1ccc(C(c2ccc(OC)cc2)c2cccnc2)cc1", "note": "(centres undefined)", "MIC": "> 25"}, {"molecule": "COc1ccc(C(c2ccc(OCCN3CCCC3)cc2)c2cn(S(=O)(=O)c3ccccc3)c3ccccc23)cc1", "note": "(centres undefined)", "MIC": 12.5}, {"molecule": "CN(C)CCOc1ccc(C(c2ccc(O)cc2)c2cc3ccccc3c3ccccc23)cc1", "note": "(centres undefined)", "MIC": 12.5}, {"molecule": "COc1ccc(C(c2ccc(OCCN3CCCC3)cc2)c2cccnc2)cc1", "note": "(centres undefined)", "MIC": "> 25"}, {"molecule": "COc1ccc(C(c2ccc(OCCN(C)C)cc2)c2cccnc2)cc1", "note": "(centres undefined)", "MIC": "> 25"}, {"molecule": "COc1ccc(C(c2ccc(OCCN(C)C)cc2)c2cn(S(=O)(=O)c3ccccc3)c3ccccc23)cc1", "note": "(centres undefined)", "MIC": "> 12.5"}, {"molecule": "COc1ccc(C(c2ccc(OCCN3CCCCC3)cc2)c2cc3ccccc3c3ccccc23)cc1", "note": "(centres undefined)", "MIC": 6.25}, {"molecule": "COc1ccc(C(c2ccc(OCCN3CCCC3)cc2)c2cc3ccccc3c3ccccc23)cc1", "note": "(centres undefined)", "MIC": 6.25}, {"molecule": "CCN(CC)CCOc1ccc(C(c2ccc(OC)cc2)c2cc3ccccc3c3ccccc23)cc1", "note": "(centres undefined)", "MIC": 6.25}, {"molecule": "COc1ccc(C(c2ccc(OCCN(C)C)cc2)c2c3ccccc3cc3ccccc23)cc1", "note": "(centres undefined)", "MIC": 12.5}, {"molecule": "CCN(CC)CCOc1ccc(C(c2ccc(O)cc2)c2cc3ccccc3c3ccccc23)cc1", "note": "(centres undefined)", "MIC": 12.5}, {"molecule": "CCN(CC)CCOc1ccc(C(c2ccc(OC)cc2)c2cn(S(=O)(=O)c3ccccc3)c3ccccc23)cc1", "note": "(centres undefined)", "MIC": 12.5}, {"molecule": "COc1ccc(C(c2ccc(OCCN(C)C)cc2)c2cc3ccccc3c3ccccc23)cc1", "note": "(centres undefined)", "MIC": 25}, {"molecule": "COc1ccc(C(c2ccc(OCCN3CCCCC3)cc2)c2cccnc2)cc1", "note": "(centres undefined)", "MIC": "> 25"}, {"molecule": "COc1ccc(Cc2ccc(OCCN3CCCCC3)cc2)cc1", "MIC": "> 25"}, {"molecule": "Oc1ccc(C(c2ccc(OCCN3CCCCC3)cc2)c2cc3ccccc3c3ccccc23)cc1", "note": "(centres undefined)", "MIC": 12.5}]}, {"tested_on": "not listed separately", "assay": "Selectivity index, IC50 for vero cells to MIC for Mycobacterium tuberculosis H37Rv", "assay_type": "functional", "values": [{"molecule": "COc1ccc(C(c2ccc(OCCN3CCCCC3)cc2)c2cn(S(=O)(=O)c3ccccc3)c3ccccc23)cc1", "note": "(centres undefined)", "Selectivity index": 10}, {"molecule": "COc1ccc(C(c2ccc(OCCN3CCCCC3)cc2)c2cc3ccccc3c3ccccc23)cc1", "note": "(centres undefined)", "Selectivity index": 10}, {"molecule": "COc1ccc(C(c2ccc(OCCN3CCCC3)cc2)c2cc3ccccc3c3ccccc23)cc1", "note": "(centres undefined)", "Selectivity index": 20}, {"molecule": "CCN(CC)CCOc1ccc(C(c2ccc(OC)cc2)c2cc3ccccc3c3ccccc23)cc1", "note": "(centres undefined)", "Selectivity index": 20}]}]}
